Test results published in ChEMBL document CHEMBL3351250, “Modified salicylanilide and 3-phenyl-2H-benzo[e][1,3]oxazine-2,4(3H)-dione derivatives as novel inhibitors of osteoclast differentiation and bone resorption” (J Med Chem, 2014).

Assays:
[1] = Cytotoxicity against mouse RAW264.7 cells assessed as survival rate at 10 uM after 24 hrs by MTT assay; format: cell-based; conditions: read-out: Activity
Method in brief: (§1)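 Cells at 1 × 10⁴/well in DMEM + 10% FBS, exposed to compounds for 24 h at 37 °C, 5% CO₂. After PBS washes, MTT (0.5 mg/mL in medium) added for 1 h at 37 °C; formazan dissolved in DMSO, absorbance read at 540 nm. Viability expressed as % of DMSO control; CC₅₀ is the concentration giving 50% loss of mean viability (N = 3).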

[2] = Cytotoxicity against mouse RAW264.7 cells assessed as reduction in survival rate after 24 hrs by MTT assay; format: cell-based; method in brief: as §1
[3] = tested on: RAW264.7; test: Inhibition of RANKL-induced osteoclastogenesis in mouse RAW264.7 cells assessed as TRAP+ multinucleated cells level at 10 uM incubated for 4 days by TRAP staining assay; format: functional; parameters: scale not given: the % may be the effect or the level left
Method in brief: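 Cells plated at 1 × 10³ (96-well) or 5 × 10⁴ (48-well) in α-MEM with 10% FBS, 2 mM […], 100 ng/mL recombinant murine RANKL and compound for 4 days; medium changed on day 2. Fixed in acetone/citrate/formaldehyde for 5 min and TRAP-stained. TRAP⁺ cells with >5 nuclei counted by light microscopy, expressed as % of the RANKL-only group.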

[4] = tested on: RAW264.7; test: Inhibition of RANKL-induced osteoclastogenesis in mouse RAW264.7 cells assessed as reduction in TRAP activity incubated for 4 days by TRAP staining assay; format: functional, cell-based; conditions: RAW264.7, 96 h
Method in brief: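 RAW264.7 cells were RANKL-differentiated (100 ng/mL recombinant soluble murine RANKL in α-MEM/10% FBS, compounds at various concentrations, 4 days, medium changed day 2). TRAP activity was read with 2 mg/mL 4-nitrophenyl phosphate in 0.09 M citrate buffer for 15 min at 37 °C, stopped with 0.1 N NaOH. Expressed as % of RANKL-only; IC50 is 50% inhibition.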

[5] = tested on: RAW264.7; test: Inhibition of RANKL-induced osteoclastogenesis in mouse RAW264.7 cells assessed as TRAP+ multinucleated cells level incubated for 4 days by TRAP staining assay; format: functional, cell-based; conditions: RAW264.7, 96 h
Method in brief: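 RAW264.7 cells in α-MEM with 10% FBS, 2 mM […], 100 ng/mL recombinant soluble murine RANKL and a range of compound concentrations for 4 days, with medium changed on day 2. Cells fixed in acetone/citrate/formaldehyde for 5 min and TRAP-stained. Cells with >5 nuclei counted by light microscopy and expressed as % of RANKL-only; IC50 is 50% inhibition.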

Structure (SMILES)	viability at 24 h, 10 µM [1] [%]	CC50 at 24 h [2] [µM]	Activity [3] [%]	IC50 [4] [µM]	IC50 [5] [µM]
COc1ccc(C(=O)Nc2ccc(Cl)cc2F)c(OCc2ccc(F)cc2F)c1	107	> 40	68.7		
COc1ccc(C(=O)Nc2ccc(F)cc2F)c(OCc2ccc(F)cc2F)c1	106	> 40	66.2		
O=C(Nc1ccc(Cl)cc1F)c1ccccc1	105	> 40	77.9		
O=C(Nc1ccc(F)cc1F)c1ccccc1	105	> 40	75.2		
COc1ccc(C(=O)Nc2ccc(F)cc2F)c(O)c1	89.7	> 40	74.9		
O=C(O)c1ccccc1O [SALICYLIC ACID]		> 40			
COc1ccc2c(=O)n(-c3ccc(F)cc3F)c(=O)oc2c1	90.9	> 40	67.5		
COc1ccc(C(=O)Nc2ccc(I)cc2F)c(OC)c1	95	> 40	92.4		
O=C(Nc1ccc(F)cc1F)c1ccccc1OCc1ccc(F)cc1F	101	> 40	97.6		
O=C(Nc1ccc(F)cc1F)c1ccccc1O	76.1	38.4	85.2		
COc1ccc(C(=O)Nc2ccc(I)cc2F)c(O)c1	94.4	27.6	39.4		
COc1ccc(C(=O)Nc2ccc(-c3ccc(F)cc3F)cc2F)c(O)c1	64.5	26.3	50.1		
O=C(Nc1ccc(I)cc1F)c1ccccc1O	96.7	23.3	70.6		
O=C(Nc1ccc(Cl)cc1F)c1ccccc1O	93	23.2	49.4	12.5	10
COc1ccc(C(=O)Nc2ccc(I)cc2F)cc1	91.4	32.8	89.3		
COc1ccc(C(=O)Nc2ccc(F)cc2F)cc1	102	> 40	73.3		
O=c1oc2ccccc2c(=O)n1-c1ccc(F)cc1F	88.8	> 40	82.5		
COc1ccc2c(=O)n(-c3ccc(I)cc3F)c(=O)oc2c1	103	30.1	44.4		

Structure (SMILES)	viability at 24 h, 10 µM [1] [%]	CC50 at 24 h [2] [µM]	Activity [3] [%]	IC50 [4] [µM]	IC50 [5] [µM]
COc1ccc(C(=O)Nc2ccc(Cl)cc2F)c(O)c1	103	32.3	23.8		
COc1ccc(C(=O)Nc2ccc(-c3ccc(Cl)cc3Cl)cc2F)c(O)c1	102	> 40	92.5		
COc1ccc(C(=O)Nc2ccc(Cl)cc2F)cc1	106	> 40	100.4		
O=C(Nc1ccc(-c2ccc(Cl)cc2F)cc1F)c1ccccc1O	90.9	27.2	84.8		
COc1ccc(C(=O)Nc2ccc(F)cc2F)c(OC)c1	102	> 40	93		
COc1ccc(C(=O)O)c(O)c1 [4-METHOXYSALICYLIC ACID]	99.4	> 40	79.6		
COc1ccccc1C(=O)Nc1ccc(F)cc1F	108	> 40	89.1		
COc1ccc(C(=O)Nc2ccc(-c3ccc(Cl)cc3F)cc2F)c(O)c1	44.5		60.6		
O=C(Nc1ccc(Cl)cc1F)c1ccccc1OCc1ccc(F)cc1F	107	> 40	74.6		
O=C(Nc1ccc(-c2ccc(Cl)cc2Cl)cc1F)c1ccccc1O	105	29.8	91.2		
O=C(Nc1ccc(I)cc1F)c1ccccc1	105	> 40	76.8		
O=C(Nc1ccc(-c2ccc(F)cc2F)cc1F)c1ccccc1O	102	28.6	100.1		
O=C(Nc1ccc(I)cc1F)c1ccccc1OCc1ccc(F)cc1F	85	32.6	85.5		
COc1ccc(C(=O)Nc2ccc(Cl)cc2F)c(OC)c1	52.9	13.6	60.2		
COc1ccccc1C(=O)Nc1ccc(Cl)cc1F	102	> 40	86		
COc1ccc2c(=O)n(-c3ccc(Cl)cc3F)c(=O)oc2c1	100	> 40	36		
COc1ccccc1C(=O)Nc1ccc(I)cc1F	95.4	> 40	106.6		
COc1ccc(C(=O)Nc2ccc(I)cc2F)c(OCc2ccc(F)cc2F)c1	104	36.8	51.3		
